Activity calls are given as the source filed them.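 Rule for the calls, unless noted: active = inhibition at or above 50% at 10 µM; inactive = inhibition below 50%.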

Assay [1] in a line: inhibitors of TNFa-induced NFkB p65 translocation, primary screen, imaging, HUVEC, MLSMR starter and 10KST1 sets (AID 438;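 active = inhibition above 20% together with a positive visual image hit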;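 note: compound added about 3h40 before a 20 min TNFalpha stimulation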;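 for inhibition: signal is the nuclear over cytoplasmic p65 intensity ratio per well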). The following applies: HUVEC TNFa-induced p65 nuclear translocation; cell count: measured here: nuclei count (cytotoxicity indicator), at 2.08 µM; inhibition: at 2 µM, stronger effect = higher value, 0% TNFa-plus-vehicle, 100% no-TNFa wells.
Assay [2] can be described thus: inhibitors of mutant huntingtin aggregation, primary screen, imaging, exon1htt(103Q)mCFP cells, high-content imaging (AID 483;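 active = visual image review flags a hit and inhibition of aggregation exceeds 20%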;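 note: compound exposure lasted 3 days before fixation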;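 for nuclei count: percent of the per-plate median nuclei count of sample wells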). As to conditions: exon1htt(103Q)mCFP cell line, aggregate imaging, at 2 µM; inhibition of aggregation: stronger effect = higher value; nuclei count: measured here: cell count, toxicity.
Assay [3] in a line: inhibitors of E-selectin induction by TNFa, primary screen, imaging, HUVEC, immunofluorescence, MLSMR starter and 10KST1 sets (AID 487;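 active = visually confirmed hit in the image check and inhibition above 20%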;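 for inhibition: signal is fraction of cell area covered by stained E-selectin grains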;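 for nuclei count: 100% = median nuclei count of all wells on the same plate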). The following applies: HUVEC TNFalpha-induced E-selectin immunofluorescence imaging, at 2 µM; inhibition: stronger effect = higher value; nuclei count: measured here: cell number, toxicity.
For assay [4], the target named is Voltage-gated potassium channel subunit beta-2 (Rattus norvegicus) (UniProt P62483). As to the kind of experiment: KvBeta enzyme negative modulators, primary screen, biochemical, NADPH fluorescence (AID 622;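 active = fluorescence slope higher than the sample average by over 3 SD, cut at about -0.22 in these data, passing the limit was not always enough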;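 note: slope of raw intensity against log time taken from 70 to 1610 s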). As to conditions: recombinant KvBeta, 4-cyanobenzaldehyde reduction, at 10 µM, stronger effect = higher value.
Sequence of Voltage-gated potassium channel subunit beta-2 (Rattus norvegicus) (P62483 whole entry, looked up): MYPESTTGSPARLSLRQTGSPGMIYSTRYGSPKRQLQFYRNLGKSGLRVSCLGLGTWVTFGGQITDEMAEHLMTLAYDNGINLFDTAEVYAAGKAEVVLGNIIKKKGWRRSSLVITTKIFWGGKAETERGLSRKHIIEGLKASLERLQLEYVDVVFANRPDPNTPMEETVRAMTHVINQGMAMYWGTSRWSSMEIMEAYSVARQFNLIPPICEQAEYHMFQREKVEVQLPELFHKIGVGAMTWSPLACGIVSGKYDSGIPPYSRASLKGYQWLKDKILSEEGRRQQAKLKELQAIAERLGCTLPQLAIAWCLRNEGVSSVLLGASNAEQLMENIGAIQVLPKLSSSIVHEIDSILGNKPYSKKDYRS
Assay [5] shares this target. Kind of assay: KvBeta positive modulators, primary screen, biochemical, NADPH fluorescence (AID 623;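 active = NADPH fluorescence slope more negative than the mean of all samples by about 3 SD, 99.7% confidence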;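 note: fluorescence intensity change per second fitted from 20 to 320 s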). The following applies: Recombinant KvBeta, NADPH fluorescence decrease slope, 10 min; at 10 µM; stronger effect = lower value.
Assay [6] addresses Alpha-2C adrenergic receptor (Homo sapiens) (UniProt P18825). As to the kind of experiment: modulators of alpha2C/GIRK thallium flux, primary screen, cell-based, HEK293 alpha2C/GIRK1/2 (AID 624;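 active = fluorescence slope after compound addition differing from the mean of all screened samples at 99.7% confidence, in either direction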;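 note: slope of fluorescence ratio to pre-addition baseline per second over 15 to 24 s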). The following applies: thallium flux BTC fluorescence, at 10 µM, actives lie on both sides.
Assay [7] in a line: inhibitors of larval lipid processing in zebrafish, primary screen, whole organism, PED6 fluorescence, gall bladder and intestine (AID 686;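 active = a full or partial loss of lipid-probe fluorescence in the fish gall bladder, intestine or both, judged by eye; inactive = no fluorescence loss, or compound toxic to the fish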;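 note: larvae 5 to 7 days old with five fish per well; signal comes from phospholipase A2 cleavage of quenched PED6 carried via bile; overnight exposure to compound and PED6 before scoring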). As to conditions: Zebrafish larvae PED6 lipid processing, fluorescence scoring; screened at 20 µM (by protocol). In short, it runs like this:
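system = live zebrafish larvae aged 5-7 days, whole organism | probe or stimulus = ingested quenched lipid PED6 at 100 nM | doses = 20 µM single dose | timing = overnight exposure | detection = fluorescence microscopy with visual scoring of gall bladder and intestine | read-out = visual per-well fluorescence inhibition score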

Assay [8] is described as follows: inhibitors of Sendai virus-induced IRF3 signaling, primary screen, TLR/RLR signaling modifier project, cell-based, Sendai virus stimulus, luciferase, 10K MLSCN set (AID 602276).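 Note: firefly luciferase from ISG56 promoter only with Renilla not read in this screen; 0% = Sendai virus plus DMSO and 100% = medium plus DMSO without virus.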 The following applies: HEK293 RL24 IRF3 luciferase reporter, at 10 µM, stronger effect = higher value. A general note: Reporter assays use an easily measured gene product as a stand-in for the process of interest.

A short description of assay [9]: inhibitors of poly I:C-induced TLR3 signaling, primary screen, cell-based, poly I:C stimulus, luciferase, 10K MLSCN set (AID 602277;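 active = inhibition of the reporter signal at or above 50%; inactive = inhibition below 50%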). As to conditions: HEK293-TLR3 RL24 IRF3 luciferase reporter, at 10 µM, stronger effect = higher value.

Sequence of Alpha-2C adrenergic receptor (Homo sapiens) (P18825 whole entry, looked up): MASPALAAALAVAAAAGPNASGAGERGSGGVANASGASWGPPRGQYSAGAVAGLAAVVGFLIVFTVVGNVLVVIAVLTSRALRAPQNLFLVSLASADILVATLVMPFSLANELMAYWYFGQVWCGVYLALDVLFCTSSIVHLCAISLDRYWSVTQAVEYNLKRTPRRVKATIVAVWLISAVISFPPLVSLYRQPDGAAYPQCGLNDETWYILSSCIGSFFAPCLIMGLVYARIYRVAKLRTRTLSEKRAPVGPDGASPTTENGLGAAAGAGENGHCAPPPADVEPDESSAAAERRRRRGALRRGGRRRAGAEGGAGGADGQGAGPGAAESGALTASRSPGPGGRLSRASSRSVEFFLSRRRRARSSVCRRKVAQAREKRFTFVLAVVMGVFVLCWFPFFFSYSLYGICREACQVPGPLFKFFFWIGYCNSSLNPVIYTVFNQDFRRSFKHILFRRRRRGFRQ

For orientation: inhibition means the drop in the measured response relative to a control, in per cent. With `CCOC(=O)c1[nH]c2ccc(C)cc2c1NC(=O)CN1CCCCC1`, the cell count in assay [1] was 672. In addition, the inhibition in assay [1] is 13.7% (inactive); in assay [3] it was -12% (inactive); in [8], 13.3% (inactive); in [9], 14.1% (inactive). Moreover, in assay [2], the inhibition of aggregation is 5.6% (inactive). For the same molecule, the nuclei count is 93.3% in assay [2] and 87.9% in [3]. Further, the fluorescence slope in assay [4] is -0.349 (inactive). Besides, the NADPH fluorescence slope in assay [5] is -2.6e-05 (inactive). Further, the slope in assay [6] is 0.00444 (inactive). Further, the call in [7] was inactive.
`CCN(CC)C(c1ccc(C)cc1)c1nnnn1C1CCCCC1` (stereo unspecified): in [1], the cell count was determined as 438. Moreover, the inhibition is -6.7% (inactive) in assay [1], 60% (inactive) in [3], 16.7% (inactive) in assay [8] and 25.8% (inactive) in assay [9]. The inhibition of aggregation in [2] is 37.1% (inactive). The nuclei count is 85.4% in assay [2] and 88.2% in assay [3]. Moreover, the fluorescence slope in assay [4] is -0.399 (inactive). Also, in assay [5], the NADPH fluorescence slope is -6.9e-05 (inactive). Moreover, the slope in assay [6] was 0.00367 (inactive). Besides, the outcome in assay [7] was inactive.
On to `O=C(Nc1ccccc1Cl)c1c(F)c(F)c(F)c(F)c1F`, for which the cell count in [1] amounted to 407. Further, the inhibition in assay [1] was 5.5% (inactive); in assay [3], -166% (inactive); in assay [8] it was -7.6% (inactive); in [9], -12.7% (inactive). In assay [2], the inhibition of aggregation is 2.9% (inactive). Further, the results for the nuclei count in [2] and in [3] were 103% and 116%, respectively. Besides, the fluorescence slope in assay [4] is -0.479 (inactive). Besides, the NADPH fluorescence slope in assay [5] is -3e-05 (inactive). In addition, the slope in [6] is 0.00592 (inactive). In addition, the molecule was classed as inactive in assay [7].
`O=C(CCCSc1nc2ccccc2s1)NC1=NCCS1`: the cell count in [1] was 333. Besides, the inhibition was -7.4% (inactive) in assay [1], -3.2% (inactive) in assay [3], 36% (inactive) in assay [8] and 60.9% (active) in assay [9]. Moreover, the inhibition of aggregation in assay [2] is 10.8% (inactive). Besides, the nuclei count in assay [2] and in assay [3] was 102% throughout. Further, the fluorescence slope in [4] is -0.409 (inactive). Further, the NADPH fluorescence slope in assay [5] was -1.5e-05 (inactive). Also, in assay [6], the slope is 0.00541 (inactive). The result in assay [7] was inactive.
Consider `Cc1cc(=O)c2n(Cc3ccccc3Cl)nc[n+]2[nH]1`, for which the cell count in assay [1] turned out to be 800. Also, the inhibition in assay [1] is 6% (inactive); in [3], -111% (inactive); in assay [8], 5.55% (inactive); in assay [9] it was 8.5% (inactive). Besides, the inhibition of aggregation in [2] was 3% (inactive). The nuclei count in assay [2] is 97.2%; in [3], 120%. Besides, in [4], the fluorescence slope was -0.397 (inactive). Moreover, the NADPH fluorescence slope in assay [5] is -5.7e-05 (inactive). In addition, the slope in assay [6] was 0.00447 (inactive). Further, in assay [7], the outcome was inactive.
For `CCOC(=O)Cc1csc(NC(=O)c2cccc(OC)c2)n1`, the cell count in assay [1] was 395. Moreover, the inhibition in assay [1] was 5.8% (inactive); in [3], -15.2% (inactive); in assay [8], 4.13% (inactive); in [9], -6.24% (inactive). In addition, the inhibition of aggregation in assay [2] was -28.7% (inactive). Further, the nuclei count in assay [2] stood at 97%; in assay [3] it was 113%. The fluorescence slope in [4] was -0.459 (inactive). In addition, the NADPH fluorescence slope in [5] is -3.2e-05 (inactive). Moreover, the slope in assay [6] was 0.00478 (inactive). Further, the outcome in assay [7] was inactive.
With `O=C(Nc1ccc2[nH]c3c(c2c1)CCCC3)c1ccco1`, the cell count in [1] came to 446. The inhibition in [1] is -20.5% (inactive); in assay [3] it was 78.9% (active); in assay [8], -30.4% (inactive); in [9] it was -98.2% (inactive). Also, the inhibition of aggregation in assay [2] is 31% (inactive). Besides, the nuclei count came to 85.7% in assay [2] and 103% in assay [3]. Also, in [4], the fluorescence slope is -0.288 (inactive). The NADPH fluorescence slope in assay [5] was -4.7e-05 (inactive). Also, the slope in assay [6] is 0.00582 (inactive). For the same molecule, the molecule was called inactive in assay [7].
Turning to `O=C(CN(Cc1ccc(F)cc1)C(=O)c1ccco1)NCc1ccc(F)cc1`, the cell count in assay [1] came out at 357. Further, the inhibition in assay [1] is 6.8% (inactive); in assay [3], -382% (inactive); in [8], 14.4% (inactive); in [9], 21.2% (inactive). Also, in [2], the inhibition of aggregation is 7% (inactive). Further, the results for the nuclei count in assay [2] and in [3] were 90.9% and 130%, respectively. Moreover, the fluorescence slope in [4] is -0.359 (inactive). The NADPH fluorescence slope in [5] is -3.4e-05 (inactive). The slope in assay [6] is 0.00584 (inactive). The molecule was called inactive in assay [7].
Consider `CC(C)(C)n1ncc2c(=O)n(CC(=O)NCc3ccccc3)cnc21`, for which the cell count in assay [1] is 615. Besides, the inhibition in [1] was 2.4% (inactive); in [3], -117% (inactive); in assay [8], -28.3% (inactive); in assay [9] it was 69.7% (active). For the same molecule, the inhibition of aggregation in [2] is 0.5% (inactive). Further, the nuclei count in [2] worked out at 82.4%; in [3], 104%. Also, the fluorescence slope in assay [4] was -0.296 (inactive). Besides, the NADPH fluorescence slope in assay [5] is -1.3e-05 (inactive). Besides, the slope in assay [6] was 0.00536 (inactive). Also, the molecule was classed as inactive in assay [7].
For the molecule `Cc1nc2ccc(C(=O)O)cc2c2c1CC(C)S2` (stereo unspecified), in assay [1], the cell count was 462. For the same molecule, the inhibition in [1] is -3.8% (inactive); in [3], -20.4% (inactive); in assay [8], 13.9% (inactive); in [9], 11.7% (inactive). Further, the inhibition of aggregation in [2] was -4% (inactive). Moreover, the nuclei count in [2] came to 106%; in assay [3], 104%. Besides, the fluorescence slope in assay [4] is -0.38 (inactive). Moreover, in assay [5], the NADPH fluorescence slope is -4.3e-05 (inactive). For the same molecule, the slope in assay [6] is 0.00518 (inactive). Also, the outcome in [7] was inactive.
On to `CCN(CC(=O)Nc1ccc2c(c1)OCCO2)Cc1cc(=O)oc2cc(C)c(C)cc12`, for which, in [1], the cell count is 337. Further, the inhibition in [1] is -9.6% (inactive); in [3], -2.6% (inactive); in assay [8] it was 25.7% (inactive); in assay [9], 16.9% (inactive). Moreover, in [2], the inhibition of aggregation was 8.8% (inactive). Further, the figures for the nuclei count in [2] and in assay [3] were 96.4% and 119%, respectively. Moreover, in [4], the fluorescence slope is -0.474 (inactive). In assay [5], the NADPH fluorescence slope is -3.1e-05 (inactive). Besides, the slope in assay [6] is 0.00545 (inactive). For the same molecule, the call in assay [7] was inactive.
Regarding `CC1Oc2ccccc2N(Cc2ccccc2Cl)C1=O` (stereo unspecified), the cell count in [1] amounted to 630. Besides, the inhibition in assay [1] is 15.4% (inactive); in assay [3] it was -90.8% (inactive); in assay [8], -20.2% (inactive); in [9], -52.6% (inactive). Also, the inhibition of aggregation in [2] is -11.1% (inactive). Further, the nuclei count in [2] amounted to 59.5%; in assay [3] it was 106%. For the same molecule, the fluorescence slope in assay [4] was -0.475 (inactive). The NADPH fluorescence slope in [5] was -5.9e-05 (inactive). Besides, the slope in [6] was 0.00421 (inactive). Besides, the molecule was called inactive in assay [7].
For `Cc1cc(NC(=O)CSc2nc(C3CC3)nc3sc4c(c23)CCC(C)C4)no1` (stereo unspecified), the cell count in assay [1] was found to be 321. The inhibition in assay [1] was -1.3% (inactive); in [3], -43% (inactive); in [8], -13.4% (inactive); in [9] it was -24.3% (inactive). Further, the inhibition of aggregation in assay [2] is 0.7% (inactive). Also, the nuclei count is 75.3% in [2] and 113% in assay [3]. For the same molecule, the fluorescence slope in assay [4] is -0.394 (inactive). In addition, in assay [5], the NADPH fluorescence slope was -5.2e-05 (inactive). In addition, the slope in [6] was 0.00786 (inactive). The molecule was called inactive in assay [7].
